Here are results for 1 compound from PMC11297572 (International Journal of Nanomedicine, 2024).

Data set [1] has as its system heart, liver, kidney and lung tissues. In words: HE staining of organs. Type of data set: in vivo. Particulars: lung of nude mice after administration.
Data set [2] concerns A549 subcutaneous transplanted tumor. In words: HE staining of tumor tissues. The note with it: tumor tissue after 21 days. Type of data set: in vivo, nude mice. The method, boiled down: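 Subcutaneous tumors were excised after 21 days of treatment once the surviving mice were killed. Tissue was washed twice in 0.9% saline, fixed in 4% paraformaldehyde, dehydrated, paraffin-embedded and sectioned. Sections were stained with hematoxylin and eosin and assessed for pathology. All procedures were done blind.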

Data set [3] shares this test system. In words: In vivo antitumor efficacy in tumor-bearing nude mice. The note with it: 21 days of administration. The method, boiled down:
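The xenograft model used A549 cells. Treatment ran for 21 days with body weight tracked against the start of dosing; n = 5 per group. At the end, surviving mice were killed and tumors were excised and weighed to calculate tumor inhibition rate.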

The subject of data set [4] is A549 cells. In words: Apoptosis of A549 cells. Type of data set: cell-based, human. Particulars: 24 h.
Data set [5] has as its system A549 cells. In words: MTT growth inhibition of A549 cells. Type of data set: cell-based. Particulars: Homo sapiens. In a few lines:
(§1)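 Cells were grown in RPMI 1640 or DMEM with 10% FBS and 100 U/mL penicillin-streptomycin at 37 °C, 5% CO2. Log-phase cells were seeded at 3–5×10³ per well and cultured 24 h before graded drug concentrations were added. After 24 or 48 h exposure, MTT (5 mg/mL solution) was added for 3–4 h. Medium was removed, formazan dissolved in DMSO with 10 min shaking, and OD read at 490 nm. Growth inhibition rate was calculated from OD. Data are mean ± SD of triplicates.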

In a further data set the test system is H460 cells. The data set is described as follows: MTT growth inhibition of H460 cells. Type of data set: cell-based. Particulars: Homo sapiens. In a few lines:
as §1

For the next data set, the system named is Ki67. The data set is described as follows: Immunohistochemistry of Ki67 in tumor tissues. Type of data set: in vivo, nude mice. Particulars: tumor tissue after 21 days. In a few lines:
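Tumors were taken at the end of the 21-day study and fixed in 4% paraformaldehyde for 24 h. They were dehydrated in absolute alcohol, paraffin-embedded and sectioned. Antigen retrieval was 5 min at high temperature in 0.01 M citrate buffer, pH 6.0. Primary antibody (1:200) was applied overnight at 4 °C, then secondary antibody for 30 min at 37 °C. Sections were developed with DAB, counterstained with hematoxylin and imaged. Scoring was blind.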

Converted amounts (≈) assume the structure as drawn. “Also recorded” adds a separate entry of the source.

`CC(=O)O[C@H]1C(=O)[C@@]2(C)[C@H]([C@H](OC(=O)c3ccccc3)[C@]3(O)C[C@H](OC(=O)[C@H](O)[C@@H](NC(=O)c4ccccc4)c4ccccc4)C(C)=C1C3(C)C)[C@]1(OC(C)=O)CO[C@@H]1C[C@@H]2O` [PTX, paclitaxel]: the “pathological changes in organs (HE staining)” value in data set [1] was “pathological changes and tumor cell infiltration; also recorded: different degrees of pathological changes and necrosis in their hearts and livers”. Further, the “necrosis of tumor tissue (necrotic area)” value in data set [2] is given as “approximately 20%”. Besides, the body weight change result in data set [3] (nude mice) is recorded as “gradual”. This compound gave a tumor inhibition rate in data set [3] (tumor-bearing nude mice) of 29.95%. Further, the apoptosis rate was determined as 3.57% in the data set with A549 cells [4] (A549, 5 μg/mL); 7.34% in the data set on A549 cells [4] (A549, 10 μg/mL); 16.6% in the data set with A549 cells [4] (A549, 20 μg/mL). Further, the IC50 worked out at 45.9 µg/mL (≈ 53.7 µM) with A549 cells [5] (A549, 24 h); 31.7 µg/mL (≈ 37.1 µM) in the data set with A549 cells [5] (A549, 48 h); 49.3 µg/mL (≈ 57.7 µM) with H460 cells (NCI-H460, 24 h); 39.4 µg/mL (≈ 46.1 µM) in the data set on H460 cells (NCI-H460, 48 h). Besides, the “expression of Ki67 in tumor tissues” value in the data set on Ki67 is listed as 45.88%.
